Only some compounds are listed: those with a hit (about 2.3% of all), similar ones and a draw of the others.
SUMO1 PPI mod: SUMO1-SIM interaction modulation; P63165; SUMO1 binding to a labelled peptide, TR-FRET, 1 h; inhibition, % at 20 µM; 360,000 tested, 0.33% active; AID 602429; in the data active means inhibition above about 37%
Target sequence (P63165 whole entry, looked up): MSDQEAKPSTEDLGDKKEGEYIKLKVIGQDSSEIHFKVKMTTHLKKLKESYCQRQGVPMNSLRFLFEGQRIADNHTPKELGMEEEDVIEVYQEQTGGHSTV
Rpn11 block: inhibitors of human proteasome Rpn11. O00487. human 26S proteasome, Ub4-pepOG fluorescence polarization; 20S core pre-blocked with epoxomicin. inhibition, % at 20 µM. 360,000 tested, 0.59% active;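 active means inhibition at 20 µM, scaled to each plate's controls, above about 33%, limit read from the data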
Target sequence (O00487 whole entry, looked up): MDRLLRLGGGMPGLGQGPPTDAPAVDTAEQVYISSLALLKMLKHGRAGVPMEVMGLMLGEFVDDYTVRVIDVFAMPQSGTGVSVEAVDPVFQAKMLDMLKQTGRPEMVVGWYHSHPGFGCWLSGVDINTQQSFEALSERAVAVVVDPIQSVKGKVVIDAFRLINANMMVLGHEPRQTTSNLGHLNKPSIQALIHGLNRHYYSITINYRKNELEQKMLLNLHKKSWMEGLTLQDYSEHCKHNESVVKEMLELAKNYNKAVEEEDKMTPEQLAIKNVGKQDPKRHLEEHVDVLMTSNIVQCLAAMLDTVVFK
Scp1 inh: inhibitors of human Scp-1 phosphatase; 340,000 tested, 0.88% active; inhibition, % at 20 µM; Recombinant Scp1, phosphopeptide, malachite green phosphate absorbance; AID 493091; Q9GZU7;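 active means inhibition above about 50% at 20 µM, limit read from the data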
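Material: truncated SCP-1 phosphatase (76-261aa) / Buffer or medium: 50 mM Tris acetate pH 5.5, 0.005% Tween-20, 10 mM MgCl2 / Compound dosing: one concentration, 20 µM, with 1.0% DMSO / Incubation: 45 min room-temperature reaction, 5 min colour, 30 min stabiliser / Detection: colorimetric free-phosphate detection, absorbance 630 nm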
LMPTP inh: LMPTP (human) inhibition; P24666; recombinant LMPTP-A, OMFP fluorogenic substrate, fluorescence intensity; inhibition, % at 20 µM; 360,000 tested, 0.22% active;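 active means compounds that cut the enzyme signal by at least half of the control window in the single-dose screen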
Target sequence (P24666 whole entry, looked up): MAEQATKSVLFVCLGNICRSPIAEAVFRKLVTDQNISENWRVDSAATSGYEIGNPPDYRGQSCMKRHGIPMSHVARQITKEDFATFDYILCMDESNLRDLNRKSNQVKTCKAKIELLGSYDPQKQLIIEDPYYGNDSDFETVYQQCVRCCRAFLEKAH
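Test system: LMPTP-A, protein tyrosine phosphatase of low molecular weight; Input: 0.625 nM enzyme; Incubation: 50 min dark incubation at room temperature; Signal: endpoint fluorescence intensity from OMFP dephosphorylation; Read-out basis: % inhibition versus control wells.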
DNMT1 inh: blocks human DNA methyltransferase DNMT1; P26358; 360,000 tested, 0.83% active; AID 588458; DNMT1 molecular beacon, Hinp1I cleavage, fluorescence; inhibition (reported as % activation of signal), % at 10 µM; in the data active means inhibition above about 50%
STEP inh: inhibitors of human striatal-enriched phosphatase STEP. P54829. recombinant STEP, OMFP fluorogenic substrate, fluorescence. inhibition, % at 20 µM. 360,000 tested, 0.25% active. AID 588621;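 active means inhibition at 20 µM, scaled per plate between control wells, above about 37%, limit read from the data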
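Assay system: isolated STEP enzyme. Buffer or medium: pH 6.0 Bis-Tris with DTT and Tween 20. Also added: fluorogenic phosphatase substrate OMFP at 25 µM final. Dosing: 20 µM, 1% DMSO. Timing: 20 min reaction, room temperature, in the dark. Measured by: fluorescence intensity, excitation 480 nm, emission 540 nm. Evaluation: normalized % inhibition.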
STEP inh conf: confirmation of human STEP phosphatase inhibitors; inhibition, % at 20 µM; recombinant STEP, OMFP fluorogenic substrate, fluorescence; shares compounds with STEP inh; 520 tested, 32% active; call rule not given here
Each line names hits and unclear results; the compound was inactive in the other large screens (follow-up assays come after a bar, where shown).

C=CCNC(=O)c1ccc(NC(=O)CC2SC(N3CCCC3)=NC2=O)cc1 (centres undefined)	none
Cc1noc(C)c1NC(=O)N(C)C[C@H]1Oc2ccc(NC(=O)Nc3ccc(C(F)(F)F)cc3)cc2C(=O)N([C@H](C)CO)C[C@@H]1C	none
CCCCN(CC)Cc1ccc(CNC(=S)Nc2c(C)cc(C)cc2C)o1	STEP inh 85 | STEP inh conf 45
Cc1cc(Cl)ccc1NC(=S)N(CCCN1CCOCC1)Cc1cccs1	STEP inh 57 | STEP inh conf inactive
C/C=C/C(=O)N1CC2(CC(c3cccc(NC(=O)CC)c3)=NO2)C[C@H]1C(N)=O (some centres undefined)	none
CCc1cccc(C)c1NC(=S)N(CCCN1CCOCC1)Cc1cccnc1	STEP inh 41 | STEP inh conf inactive
Cn1c(=O)cc(OCC(=O)NCCc2ccc(Cl)cc2)c2ccccc21	none
O=C(CCN1C(=O)/C(=C/c2ccccc2)SC1=S)NNC(=O)c1cccnc1	none
Cc1ccccc1/C=N/Nc1nc2ccccc2c(=O)n1O	STEP inh 76 | STEP inh conf inactive
O=C(O)CCN1C(=O)c2ccc(Oc3ccc([N+](=O)[O-])cc3)cc2C1=O	none
CCOc1ccc(C(=S)N2CCN(C)CC2)cc1	STEP inh 81 | STEP inh conf 48
CC(=O)Nc1ccc(C(=O)CN2CCN(c3ccccc3)CC2)cc1	SUMO1 PPI mod 70, STEP inh 47 | STEP inh conf inactive
COc1ccccc1NC(=O)c1ccc2c(c1)C(=O)N(Cc1ccco1)C2=O	none
CCCCn1c(N)c(N(CCOC)C(=O)CC(NC(=O)c2ccccc2Cl)c2ccccc2)c(=O)[nH]c1=O (centres undefined)	none
C/C(CC(=O)Nc1ccc2c(c1)OCCO2)=N\NC(=O)COc1ccccc1C	STEP inh 50 | STEP inh conf inactive
O=C(NCc1ccco1)C1CCN(C(=O)c2ccc(Cl)cc2Cl)CC1	STEP inh 56 | STEP inh conf inactive
Cc1ccc(NC(=S)N2CCC(N(C)CC3CCCO3)CC2)cc1C (centres undefined)	none
Cc1cc(N)n(-c2ccc(C)c(C)c2)n1	none
COc1ccc(C(=O)C(=O)N2CCN(c3ccccc3F)CC2)cc1	none (no result: Rpn11 block, Scp1 inh, DNMT1 inh, STEP inh)
OCCN1CCN(C(=S)c2ccc(Cl)cc2)CC1	STEP inh 70 | STEP inh conf inactive
N#Cc1cc2cc3c(cc2nc1Cl)OCCO3	STEP inh 49 (no result: Scp1 inh) | STEP inh conf inactive
O=C1CSc2cc(Cl)ccc2N1	STEP inh 37 | STEP inh conf inactive
Cc1c(C)c2ccc(OCC(=O)Nc3ccc(S(N)(=O)=O)cc3)c(C)c2oc1=O	STEP inh 46 | STEP inh conf 74
S=C(NCCN1CCOCC1)C(=S)NCCN1CCOCC1	STEP inh 42 | STEP inh conf inactive
Cc1ccc(NC(=O)CCn2c(=S)oc3ccccc32)cc1F	STEP inh 48 | STEP inh conf 38
CCC(=O)N(c1ccc(C(=O)O)cc1)c1nc(-c2ccc(OC)cc2)c(C)s1	none
COc1cc(/C=N/NC(=O)c2nnn(-c3nonc3N)c2-c2cccs2)ccc1O	none
O=C(Nc1nc2nccc(-c3ccccc3)n2n1)c1ccc(F)cc1	STEP inh 52 | STEP inh conf inactive
CCN1CCN(C(=S)c2ccc([N+](=O)[O-])cc2)CC1	STEP inh 62 | STEP inh conf inactive
Cn1cc(P(=O)(N2CCOCC2)N2CCOCC2)cc1P(=S)(N1CCOCC1)N1CCOCC1	STEP inh 62 | STEP inh conf inactive
COc1cc2c(cc1NC(=S)NC(=O)/C=C/c1ccc(OC)c(OC)c1)oc1ccccc12	none
Cc1cc(NC(=O)CSC2=NS(=O)(=O)c3ccccc3N2)no1	none
C=CC[C@@H](CC(=O)N(CCO)Cc1ccccc1)C(=O)N[C@H](COC(=O)[C@H](CC=C)CC(=O)OC(C)(C)C)Cc1c[nH]c2ccccc12	none
CCc1noc(C)c1C(=O)N1CCC(CCC(=O)Nc2cccc(C)c2)CC1	none
COc1ccc(N2CCN(C(c3cccs3)C(C)NC(=O)C(=O)N3CCCC3)CC2)cc1 (centres undefined)	STEP inh 60 | STEP inh conf inactive
CCN1CCN(C(=S)c2ccc(Cl)cc2)CC1	STEP inh 95 | STEP inh conf 63
CCOc1ccc(C(=O)NC(=S)Nc2ccc(NC(=O)c3ccco3)c(C)c2)cc1[N+](=O)[O-]	none
Cc1cc(C)c2oc(C(=O)NCCc3ccc(S(N)(=O)=O)cc3)cc(=O)c2c1	none
COc1ccc(CN2CCN(c3nc4ccccc4s3)CC2)cc1	none
COc1ccc(NC(=O)N(C)C[C@H]2OCCCC[C@H](C)Oc3ccc(NS(=O)(=O)c4cn(C)cn4)cc3C(=O)N([C@H](C)CO)C[C@@H]2C)cc1	none (no result: Scp1 inh)
N#CNc1nc(O)cc(=O)[nH]1	LMPTP inh 87, STEP inh 98 | STEP inh conf 63
COc1ccc(NC(=S)N2CCC(N(C)CC3CCCO3)CC2)cc1Cl (centres undefined)	STEP inh 50 | STEP inh conf 42
CC(=O)Nc1ccc(/C=C2\Sc3ccccc3C2=O)cc1	STEP inh 43 | STEP inh conf inactive
CN1CCN(Cc2nc3ccccc3c(=O)n2Cc2nc(-c3cccc([N+](=O)[O-])c3)cs2)CC1	STEP inh 43 | STEP inh conf inactive
O=C(O)c1cccc(NC(=S)NC(NC(=O)c2cccc([N+](=O)[O-])c2)C(Cl)(Cl)Cl)c1 (centres undefined)	SUMO1 PPI mod 98, STEP inh 63 | STEP inh conf inactive
CC(C)C[C@H]1CNC(=S)N1CC1CCCN1C[C@H](CC(C)C)N1C[C@H](CC(C)C)N(CCc2ccccc2)C1=S (some centres undefined)	none
CC1=C(O)C(=O)C(C2=C(O)C(=O)C(C)=C(O)C2=O)=C(O)C1=O	STEP inh 65 | STEP inh conf 21
CCN1CCN(C(=S)c2ccc(OC)cc2)CC1	STEP inh 73 | STEP inh conf inactive
c1ccc(C2Nc3ccccc3C3OCCCC23)cc1 (centres undefined)	none
COc1cccc(-c2cc(C(=O)Nc3nc4ccccc4s3)c3ccccc3n2)c1	STEP inh 71 | STEP inh conf 41
Cc1ccc(-n2nnnc2-c2cnc(-c3cccnc3)nc2C(F)(F)F)cc1	none
NC1=NC(=O)CC(C(=O)NCc2ccccc2)S1 (centres undefined)	none
CSc1ccc(Cl)c(C(=O)N2CCOc3ccccc32)c1	none
COc1ccc(S(=O)(=O)N2Cc3ccccc3CC2C(=O)Nc2ccc3c(c2)OCO3)cc1 (centres undefined)	none
O=[N+]([O-])c1ccc(/C=N/NS(=O)(=O)c2ccc(Cl)cc2)o1	none
O=C(Nc1ccc(OC(F)(F)F)cc1)C1CCCN(S(=O)(=O)c2cccnc2)C1 (centres undefined)	STEP inh 39 | STEP inh conf inactive
